Calls of active or inactive are those of the source. The calls are words filed in the database; no cut-off is given here.
Columns and labels:
[1] = Dissociation constant, pKa at pH 2.0 to 11.0 by potentiometric cosolvent titration; format: physicochemical
[2] = molecular target: hERG (KCNH2) (Homo sapiens, UniProt Q12809); experiment: Inhibition of human ERG expressed in CHO-K1 cells at 10 uM by whole-cell patch clamp technique; format: cell-based; conditions: CHO-K1 cells that express human ERG
Method in brief: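 CHO-K1 cells stably transfected with hERG; whole-cell patch clamp recording of tail currents with test compound at 10 μM, three cells per compound; relative block of tail current amplitude given as arithmetic mean.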

[3] = system: Gastric gland; experiment: Inhibition of acid secretion in New Zealand White rabbit intact gastric glands assessed as [14C]dimethylaminopyridine accumulation by radioactivity; format: functional, tissue-based; conditions: Oryctolagus cuniculus
Method in brief: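 Gastric glands isolated intact from New Zealand rabbits; cellular activity read as reduced accumulation of the weak base 14C-dimethylaminopyridine; pIC50 given as geometric mean of 4-5 determinations.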

[4] = system: Canis familiaris; experiment: Inhibition of pentagastrin-stimulated acid secretion in po dosed Beagle dog fistula model assessed as elevation of intragastric pH after 2.5 hrs; format: functional, organism-based; conditions: Canis lupus familiaris
Method in brief: (§1)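 Surgically prepared fistula dogs; pentagastrin infused subcutaneously from 1 h after start of pH-metry over 22.5 h; drug or vehicle given orally in capsules 2.5 h after start; intragastric pH recorded continuously for 24 h with combined glass electrode and ambulatory pH meter; duration of pH >5 read from curves.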

[5] = system: Rattus norvegicus; experiment: Inhibition of pentagastrin-stimulated acid secretion in intraduodenally dosed perfused Sprague-Dawley rat Ghosh Schild model; format: functional; conditions: intraduodenal
[6] = Inhibition of H+/K+ ATPase in hog gastric mucosa by malachite green based competitive binding assay; format: tissue-based, Sus scrofa
Method in brief: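 Hog gastric mucosa H+/K+-ATPase, isolated enzyme; competitive binding assay run at pH 7.4; pIC50 reported as geometric mean of 4-5 measurements.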

[7] = Partition coefficient, log D by HPLC; format: physicochemical; conditions: octanol/water
Method in brief: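 logD by reversed-phase HPLC at 37 °C, calibrated with seven reference substances of known logD.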

[8] = system: Canis familiaris; experiment: Inhibition of pentagastrin-stimulated acid secretion in po dosed Beagle dog fistula model assessed as elevation of intragastric pH after 8 hrs; format: functional, organism-based; conditions: Canis lupus familiaris; method in brief: as §1
[9] = Octanol/aqueous KCl distribution coefficient, log D at pH 7.4 by potentiometric titration; format: physicochemical
Method in brief: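 Octanol/aqueous KCl distribution coefficient from potentiometric titrations across pH 2.0-11.0 at 25 °C.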

[10] = system: Canis familiaris; experiment: Inhibition of pentagastrin-stimulated acid secretion in po dosed Beagle dog fistula model assessed as elevation of intragastric pH; format: functional, organism-based; conditions: Canis lupus familiaris; method in brief: as §1
[11] = system: Canis familiaris; experiment: Inhibition of pentagastrin-stimulated acid secretion in po dosed Beagle dog fistula model assessed as elevation of intragastric pH after 2 hrs; format: functional, organism-based; conditions: Canis lupus familiaris; method in brief: as §1
[12] = system: Rattus norvegicus; experiment: Inhibition of pentagastrin-stimulated acid secretion in Sprague-Dawley rat Ghosh Schild model at 3 umol/kg, intraduodenally; format: functional; conditions: intraduodenal
[13] = system: Canis familiaris; experiment: Inhibition of pentagastrin-stimulated acid secretion in Beagle dog fistula model assessed as elevation of intragastric pH at 9 umol/kg, po after 8 hrs; format: functional, organism-based; conditions: Canis lupus familiaris; method in brief: as §1
[14] = Oral bioavailability in Beagle dog fistula model; format: ADME, organism-based, Canis lupus familiaris; conditions: in vivo
[15] = Clearance in Beagle dog fistula model; format: ADME, organism-based, Canis lupus familiaris; conditions: in vivo
[16] = Clearance in Sprague-Dawley rat Ghosh Schild model; format: ADME, organism-based; conditions: in vivo
[17] = Oral bioavailability in Sprague-Dawley rat Ghosh Schild model; format: ADME, organism-based; conditions: in vivo
[18] = system: Canis familiaris; experiment: Inhibition of pentagastrin-stimulated acid secretion in po dosed Beagle dog fistula model assessed as elevation of intragastric pH after 4 hrs; format: functional, organism-based; conditions: Canis lupus familiaris; method in brief: as §1

hERG (KCNH2), sequence (Q12809 whole entry): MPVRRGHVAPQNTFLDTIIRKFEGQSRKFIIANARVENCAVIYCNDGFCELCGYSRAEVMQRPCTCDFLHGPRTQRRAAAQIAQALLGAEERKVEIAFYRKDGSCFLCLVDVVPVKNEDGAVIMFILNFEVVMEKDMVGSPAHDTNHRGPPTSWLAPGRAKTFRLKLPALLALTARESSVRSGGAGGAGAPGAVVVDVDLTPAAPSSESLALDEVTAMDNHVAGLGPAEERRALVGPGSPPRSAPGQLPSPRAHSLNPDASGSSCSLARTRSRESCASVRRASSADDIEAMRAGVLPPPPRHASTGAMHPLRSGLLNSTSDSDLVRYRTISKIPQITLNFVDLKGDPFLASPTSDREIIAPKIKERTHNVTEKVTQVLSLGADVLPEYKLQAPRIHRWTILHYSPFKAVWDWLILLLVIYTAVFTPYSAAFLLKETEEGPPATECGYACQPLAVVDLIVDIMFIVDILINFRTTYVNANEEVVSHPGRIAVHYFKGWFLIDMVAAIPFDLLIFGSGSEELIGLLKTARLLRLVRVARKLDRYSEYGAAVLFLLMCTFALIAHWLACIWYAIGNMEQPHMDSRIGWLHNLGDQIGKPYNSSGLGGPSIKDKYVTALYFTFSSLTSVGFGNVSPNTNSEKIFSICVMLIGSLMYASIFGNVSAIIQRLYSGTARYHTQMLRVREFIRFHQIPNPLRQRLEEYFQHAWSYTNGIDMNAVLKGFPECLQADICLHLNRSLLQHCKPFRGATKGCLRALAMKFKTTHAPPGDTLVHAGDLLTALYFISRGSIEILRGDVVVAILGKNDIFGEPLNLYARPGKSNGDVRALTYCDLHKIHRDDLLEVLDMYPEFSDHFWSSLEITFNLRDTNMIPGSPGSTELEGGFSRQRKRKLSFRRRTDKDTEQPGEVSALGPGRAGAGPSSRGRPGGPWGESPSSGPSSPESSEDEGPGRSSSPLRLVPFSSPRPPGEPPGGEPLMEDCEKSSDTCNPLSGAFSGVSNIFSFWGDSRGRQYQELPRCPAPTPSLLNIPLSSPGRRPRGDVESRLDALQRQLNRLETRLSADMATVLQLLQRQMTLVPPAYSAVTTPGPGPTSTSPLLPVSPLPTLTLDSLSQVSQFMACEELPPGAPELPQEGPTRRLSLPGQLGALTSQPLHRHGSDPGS

pKa [1]	IC50 [3] [nM]	pIC50 [6]	logD [7]	pKa ([1]; read-out: pKa)	logD [9]	bioavailability [14] [%]	clearance [15] [mL/min/kg]	clearance [16] [mL/min/kg]	bioavailability [17] [%]	Compound	inhibition at 10 µM [2] [%]	Activity [4]	ED50 [5] [µmol/kg]	Activity [8]	Activity [10]	Activity [11]	inhibition in vivo at 3 µmol/kg [12] [%]	Activity [13]	Activity [18]
5.7	2510	5.1	2.7	–	–	–	–	–	–	CNC(=O)c1cc2c(nc(C)n2C)c2c1CC[C@@H](c1ccccc1C)O2	3	Active	0.25	–	–	–	–	–	–
–	794	4.9	3.1	5.6	3.46	–	–	–	–	CNC(=O)c1cc2c(nc(C)n2C)c2c1CC[C@@H](c1ccc(Cl)cc1C)O2	45	–	0.15	Active	–	–	–	–	–
–	398	5.1	2.9	5.59	2.92	–	–	–	–	Cc1nc2c3c(c(C(=O)N(C)C)cc2n1C)CC[C@@H](c1ccc(Cl)cc1)O3	84	–	0.15	–	Active	Active	–	–	–
–	79400	4.9	2.5	–	–	–	–	–	–	Cc1ccccc1[C@@H]1CCc2c(C(=O)N3CC(C(=O)N(C)C)C3)cc3c(nc(C)n3C)c2O1	6	–	3	–	–	–	36	–	–
5.68	794	5.3	2.8	–	–	72	4.67	21	64	Cc1ccccc1[C@@H]1CCc2c(C(=O)N(C)C)cc3c(nc(C)n3C)c2O1	33	–	0.23	–	–	–	–	Active	–
–	200	6.1	3.2	5.59	3.4	–	–	–	–	Cc1cc(Cl)ccc1[C@@H]1CCc2c(C(=O)N(C)C)cc3c(nc(C)n3C)c2O1	-6	–	0.1	–	–	–	–	–	Active

Reference: ChEMBL document CHEMBL1158548, “Tetrahydrochromenoimidazoles as potassium-competitive acid blockers (P-CABs): structure-activity relationship of their antisecretory properties and their affinity toward the hERG channel” (J Med Chem, 2010)
